Active and inactive are the calls of the source. The calls are words filed in the database; no cut-off is given here.
Columns and labels:
[1] = Half life in mouse liver microsomes; type: ADME, Microsome
[2] = Plasma concentration in mouse at 10 mg/kg, po after 1 hr; type: ADME, organism-based
Procedure, shortened: (§1)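 Mice dosed orally at 10 mg/kg, with n = 3 animals per time point. Plasma concentration was followed over time, with sampling to at least 6 h.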

[3] = Plasma concentration in mouse at 10 mg/kg, po after 6 hrs; type: ADME, organism-based; procedure, shortened: as §1
[4] = Kinetic solubility in neutral buffer; type: physicochemical
Procedure, shortened: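 Kinetic solubility measured in aqueous buffer at pH 7.4.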

[5] = biological target: T1, DNA topoisomerase 2-alpha (Homo sapiens, UniProt P11388); assay: Poison activity at human topo2alpha assessed as induction of accumulation of topo-2/DNA cleavage complex formation at 200 uM using […] plasmid incubated for 6 mins by SYBR safe DNA stain based cleavage complex formation assay
T1 sequence (P11388 whole entry): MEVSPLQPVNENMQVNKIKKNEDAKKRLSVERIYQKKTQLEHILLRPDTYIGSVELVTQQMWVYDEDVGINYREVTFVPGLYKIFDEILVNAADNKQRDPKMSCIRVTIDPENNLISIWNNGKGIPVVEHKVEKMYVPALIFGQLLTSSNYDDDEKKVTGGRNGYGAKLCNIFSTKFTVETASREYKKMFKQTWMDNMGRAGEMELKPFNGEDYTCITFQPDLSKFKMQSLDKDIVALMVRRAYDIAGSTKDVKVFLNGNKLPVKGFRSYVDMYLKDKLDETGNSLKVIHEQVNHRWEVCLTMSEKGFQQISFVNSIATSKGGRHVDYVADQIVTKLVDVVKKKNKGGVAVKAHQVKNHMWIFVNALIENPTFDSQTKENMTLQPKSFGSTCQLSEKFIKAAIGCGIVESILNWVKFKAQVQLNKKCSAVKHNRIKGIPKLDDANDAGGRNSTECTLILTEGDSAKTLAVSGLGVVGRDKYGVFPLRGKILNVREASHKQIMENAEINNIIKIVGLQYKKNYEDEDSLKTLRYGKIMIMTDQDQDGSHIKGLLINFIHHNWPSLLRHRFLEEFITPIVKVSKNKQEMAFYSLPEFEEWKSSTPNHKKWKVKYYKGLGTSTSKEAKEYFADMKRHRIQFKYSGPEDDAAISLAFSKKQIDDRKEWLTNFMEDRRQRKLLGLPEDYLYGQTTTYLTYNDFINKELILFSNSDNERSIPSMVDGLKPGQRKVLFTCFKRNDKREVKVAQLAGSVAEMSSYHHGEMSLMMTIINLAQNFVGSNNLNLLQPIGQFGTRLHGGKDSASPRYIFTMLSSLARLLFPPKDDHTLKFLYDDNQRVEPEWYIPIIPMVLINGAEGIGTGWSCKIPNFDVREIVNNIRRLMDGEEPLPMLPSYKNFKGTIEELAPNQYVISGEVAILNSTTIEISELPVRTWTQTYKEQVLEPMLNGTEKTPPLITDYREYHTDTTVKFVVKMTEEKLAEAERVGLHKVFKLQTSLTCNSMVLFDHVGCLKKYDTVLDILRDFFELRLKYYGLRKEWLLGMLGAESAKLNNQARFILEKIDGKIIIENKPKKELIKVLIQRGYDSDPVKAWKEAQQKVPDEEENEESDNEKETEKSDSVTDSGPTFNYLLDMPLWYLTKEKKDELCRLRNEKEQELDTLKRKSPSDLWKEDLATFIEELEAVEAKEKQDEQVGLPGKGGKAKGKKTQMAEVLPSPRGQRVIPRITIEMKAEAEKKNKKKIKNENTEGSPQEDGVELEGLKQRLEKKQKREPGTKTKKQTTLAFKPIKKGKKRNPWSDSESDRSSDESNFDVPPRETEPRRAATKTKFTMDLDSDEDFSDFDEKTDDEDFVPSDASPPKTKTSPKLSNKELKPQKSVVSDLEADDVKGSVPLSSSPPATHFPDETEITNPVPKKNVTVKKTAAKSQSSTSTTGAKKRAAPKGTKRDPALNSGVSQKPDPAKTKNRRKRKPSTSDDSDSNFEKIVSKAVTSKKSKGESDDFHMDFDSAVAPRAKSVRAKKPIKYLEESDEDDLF
Procedure, shortened: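 Test compound at 200 μM was incubated with 1 U topoisomerase II and 500 ng […] plasmid for 6 min at 37 °C, with 1% DMSO final; vehicle and no-enzyme lanes served as controls. Products were run on a 1% agarose gel with SYBR Safe stain. The band intensity of linear DNA (form III) was quantified and normalized.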

[6] = Half life in mouse plasma; type: ADME, cell-free
[7] = biological target: T1, DNA topoisomerase 2-alpha; assay: Inhibition of human topo2alpha by plasmid relaxation assay

SMILES | half-life [1] | concentration at 1 h [2] | concentration at 6 h [3] | Kinetic_solubility [4] | Activity [5] | half-life [6] | IC50 [7]
O=C(Nc1cccc(OC(F)(F)F)c1)c1c(O)n(-c2ccccc2)c(=S)n(-c2ccccc2)c1=O | > 1 h | 400 ng/mL | 400 ng/mL | 224 µM | Active | > 2 h | –
O=C1NC(=S)NC(=O)C1C(=O)Nc1ccccc1 [MERBARONE] | – | – | – | – | – | – | 40 µM
O=C(Nc1cccc(OC(F)F)c1)c1c(O)n(-c2ccccc2)c(=S)n(-c2ccccc2)c1=O | > 1 h | – | – | 208 µM | Active | > 2 h | –
CC(C)Oc1cccc(NC(=O)c2c(O)n(-c3ccccc3)c(=S)n(-c3ccccc3)c2=O)c1 | > 1 h | – | – | – | – | > 2 h | –
O=C(Nc1cccc(C(F)F)c1)c1c(O)n(-c2ccccc2)c(=S)n(-c2ccccc2)c1=O | > 1 h | – | – | 238 µM | Active | > 2 h | –
CC(F)(F)c1cccc(NC(=O)c2c(O)n(-c3ccccc3)c(=S)n(-c3ccccc3)c2=O)c1 | > 1 h | – | – | – | – | > 2 h | –
COc1cccc(CCNC(=O)c2c(O)n(-c3ccccc3)c(=S)n(-c3ccccc3)c2=O)c1 | > 1 h | – | – | – | – | > 2 h | –
